The data set has as its system MS2 coat protein. The data set is described as follows: apparent Kd, MS2 coat protein; higher = weaker binding; RNA-MaP array; FMN 200 µM where present. Put shortly:
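Two titrations, one without ligand and one with constant ligand, were run with SNAP-549-labelled MS2 coat protein from 0.7 or 1.5 nM, doubling to 3 µM. The targets were designs transcribed by stalled E. coli RNA polymerase on Illumina sequencing-chip clusters, in 100 mM Tris-HCl pH 7.5, 80 mM KCl, 4 mM MgCl2, BSA, DTT, yeast tRNA and Tween-20. The apparent Kd is the median of filtered per-cluster binding-curve fits, with green signal normalised to red-channel RNA signal and control-cluster median Fmax.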

Where [1] appears, read: designed as: ON switch for flavin mononucleotide, no ligand.
Setting [2] is: ligand present: flavin mononucleotide, designed as: ON switch for flavin mononucleotide.
Where [3] appears, read: designed as: OFF switch for flavin mononucleotide, no ligand.
[4] abbreviates: ligand present: flavin mononucleotide, designed as: OFF switch for flavin mononucleotide.

For “GGAGAGUUCACAGGAUAUCAUGGGUAGUUAUUUUGAGAAGGGUGAACAAGGAACAUGAGGAUCACCCAUGUAUCCUGGGAGGGC”, the apparent Kd (as a rule, the concentration giving half-maximal binding under the conditions of the assay) amounted to 24.4 nM under setting [1] and 36.8 nM under setting [2].

“CUUUAGUGAGGAUAUCAGUAGUAAUACAAUAGUAUUAUUACUGAGAAGGCACAUGAGGAUCACCCAUGUUCCUC”: the “apparent Kd” value is, setting by setting: under setting [3], 29.4 nM; under setting [4], 120 nM.

For the sequence “UUUUAACAUGAGGAUCACCCAUGUGAGGAUAUCGAAAUUUAUAUUAAUAUUAAUUUAUCGAGAAGGCACAUUUU”, the “apparent Kd” value reads like this: under setting [3], 107 nM; under setting [4], 133 nM.

As for “AAAGGACAUGAGGAUCACCCAUGUGAGGAUAUGCUCUACGAACGAAUACACAUGAGAAGCAGAAGGCACAUAAG”, the “apparent Kd” value reads like this: under setting [3], 151 nM; under setting [4], 247 nM.

For “CACCGACCCUAUGUGUUCUAAACAUGAGGAUCACCCAUGUAUAGAAGGGUCUUCGCGAAACGCAGACAGGAUAUGUACAGGAGU”, the “apparent Kd” value came out at 7.23 nM under setting [3] and 13.6 nM under setting [4].

In the case of “UUAUUUUUACAGAAGGUUUAAUACUAUGUAUGAGAAGGAUAUGUAACAUGAGGAUCACCCAUGUUUUAUUUAUAUGAGGUUCGU”, the “apparent Kd” value runs as follows: under setting [3], 13.8 nM; under setting [4], 12.5 nM.

Consider “CAUUCGUGUCUAGGAUAUGAGUGACAAGCACGAGAUUUUCUCGCCGCUAGCUCAGAAGGAGACAUGAGGAUCACCCAUGUAAGG”, for which the “apparent Kd” value was found to be 96.4 nM under setting [3] and 17.4 nM under setting [4].

Turning to “UUUAUGGGACAGAAGGGCAAUUUCUUUAAUUAUUAUUUAAAACAUCAUUGCAGGAUAUGUAUAACAUGAGGAUCACCCAUGUAC”, the “apparent Kd” value runs as follows: under setting [1], 36.2 nM; under setting [2], 12.2 nM.

Consider “GGACGACUCAUUAACAUGAGGAUCACCCAUGUCAAAAGACAUGAGGAUAUGGAUCCUAAUUGGAUCCAGAAGGCAUGGUCGUCC”, for which the “apparent Kd” value is, setting by setting: under setting [1], 944 nM; under setting [2], 51.8 nM.

As to “AUAUAAUAUCAGGAUAUGACUAGCUUCGGCUAGUCAGAAGGGAUGACAUGAGGAUCACCCAUGUGAUCAUAUAU”, the “apparent Kd” value turned out to be 35.7 nM under setting [3] and 153 nM under setting [4].

As to “UCAUUUCAGUAAGGAUAUUAAAACAUGACGAUACAUGAGGAUCACCCAUGUUAAGAAGGUACUAAUACAUAUAAUGCAAUGUUC”, the “apparent Kd” value under setting [3] turned out to be 16 nM and the “apparent Kd” value under setting [4] was found to be 15 nM.

“CAAAUUGCAGGAUAUACUGGGCCAGAGCCAUCGUGUAUUCCACAUGAGGAUCACCCAUGUAGAAGGGCACGUAC”: the “apparent Kd” value was 27.2 nM under setting [3] and 99.1 nM under setting [4].

Take “UAUAUAUAGGCAGGAUAUACAUGAAUAUAUAUAAUAUAAUAUAAUAUAACAUGAGGAUCACCCAUGUAGAAGGGCCAAUAUAUA”: the “apparent Kd” value by setting is: under setting [3], 56.2 nM; under setting [4], 117 nM.

Turning to “UCGAUCGGAGGAUAUACUAAUACAACUACUGAAGUGUCAAAACAUGAGGAUCACCCAUGUAGAAGGCCGAUAUA”, the “apparent Kd” value is, setting by setting: under setting [3], 21.8 nM; under setting [4], 24.3 nM.

For “ACAUGAGGAUCACCCAUGUAUUUAUUUGAAUCUUAAGUUACGUAGGAUAUCGUGUAUACUAUCAUCGAGAAGGACGAUGUGAUA”, the “apparent Kd” value came out at 15.4 nM under setting [1] and 13.6 nM under setting [2].

Take “AUGUACCUAGGAUAUACAUGAGGAUCACCCAUGUUCCGGGUGCAAUCAAGUUAAUAUUGUAGAAGGAGGUGAAA”: the “apparent Kd” value is 17 nM under setting [3] and 31.8 nM under setting [4].

Take “GCAUGGAAAGUGAGGAUAUACCACUGGAUACAGUGGUAGAAGGCACAUGAGGAUCACCCAUGUCUCUACCAUGC”: the “apparent Kd” value was 13.6 nM under setting [3] and 30.8 nM under setting [4].

As for “CCUAUAAGAAAAUAGACGAAGUGGCCAGAAGGUGAAUGCCACAUGAGGAUCACCCAUGUUUCGAUCAAGGAUAUGGUUUCUCAC”, the “apparent Kd” value was determined as 497 nM under setting [1] and 129 nM under setting [2].

For “CGCUAAGAUGGGUCUAAUGGACCAUAGGAUAUGCUUGUACAUGAGGAUCACCCAUGUAAUAUUGUGCAGAAGGGUGGAUUUGCG”, the “apparent Kd” value by setting is: under setting [1], 26.4 nM; under setting [2], 19.6 nM.

With “GUGUAGUCAGGAUAUACAUAGGAAGAGAAGAGAAGAGAAGGACAUGAGGAUCACCCAUGUAGAAGGGACAGUGU”, the “apparent Kd” value came to 46.7 nM under setting [3] and 40.9 nM under setting [4].

“GUAGCAUACCGAGGAUAUUCAUAUAAUAAAUAAACAUGAGGAUCACCCAUGUGGCGAAAGCCUUGGGAGAAGGCGGAAUGCUAC”: the “apparent Kd” value was determined as 647 nM under setting [1] and 37.3 nM under setting [2].

With “AGUUAAUAUCGAGGAUAUCCUCAGAAACAUGAGGAUCACCCAUGUAGAAUGGGAGAAGGCGAUAUUAACAGCAUGUUACAUGCA”, the “apparent Kd” value by setting is: under setting [1], 182 nM; under setting [2], 27.9 nM.

On to “AAGACAUGAGGAUCACCCAUGUAAAGACCGGUCGAUCAAUGUGAGGAUAUUCCAUAAUUGAUAGGGAAGAAGGCACUGGGUUGA”, for which the “apparent Kd” value is, setting by setting: under setting [1], 177 nM; under setting [2], 130 nM.

With “GGUGGACAUGAGGAUCACCCAUGUGAGGAUAUCGGCUAUCUUAUCGCUGUCGGUUGCUCGAGAAGGCACAUUGU”, the “apparent Kd” value runs as follows: under setting [3], 76.7 nM; under setting [4], 195 nM.

In the case of “AAGAUGUCAGGAUAUGCUGCUCGUCACUUGCGUGAUGAGUAGCAGAAGGGACAUGAGGAUCACCCAUGUAAAGA”, the “apparent Kd” value under setting [3] was 154 nM and the “apparent Kd” value under setting [4] is 244 nM.

For the sequence “AUAGCUCCCUAGAAGGGCCAACGACAAUUGCAUCACGUAGUUGGCGUAGGUAGGAUAUGGGACAUGAGGAUCACCCAUGUGUAG”, the “apparent Kd” value was determined as 27 nM under setting [1] and 16.1 nM under setting [2].

In the case of “CAGGUUAGAGGAUAUACGUAGGUACAGAUCUGUGUGUUUCUACAUGAGGAUCACCCAUGUAGAAGGCUAUCCUG”, the “apparent Kd” value is, setting by setting: under setting [3], 25.6 nM; under setting [4], 20 nM.

For the sequence “GAUUAAUGCAAGGAUAUGCUAUUAUUUUAUUUUGCAGAAGGUGCAACAUGAGGAUCACCCAUGUUGGAGGGUAU”, the “apparent Kd” value runs as follows: under setting [3], 19.8 nM; under setting [4], 29.8 nM.

“CCCGUCAUCGAGAAGGCCUCAACAUGAGGAUCACCCAUGUUGUAAUAUGGGAGGAUAUCGAUGAUACAGCUACGUUUCGUAGGG”: the “apparent Kd” value reads like this: under setting [1], 17.3 nM; under setting [2], 6.33 nM.

With “UCAUGGUAGCAGGAUAUGCUUGUAAUUUUUUAUGCAGAAGGGCUUACAUGAGGAUCACCCAUGUGUUAGGUCUA”, the “apparent Kd” value amounted to 43.4 nM under setting [3] and 66.2 nM under setting [4].

Turning to “GAAGGAUGAGCGUAGGAUAUAGGAGGAGUGACAUGAGGAUCACCCAUGUGGUAGGAGGGAGGGUACUAGAAGGACGAGGAAGAGG”, the “apparent Kd” value turned out to be 63.5 nM under setting [1] and 52.2 nM under setting [2].

Consider “UUCAGCUCGUGAGGAUAUACAUGUGCUGGAAACAGCACUAUUAAAUUCACAUGAGGAUCACCCAUGUAGAAGGCACGAGCUGAG”, for which the “apparent Kd” value is, setting by setting: under setting [3], 15.4 nM; under setting [4], 18.7 nM.

Consider “GCCAGCUCGUGAGGAUAUACAACACUGCUUCGGCAGUGUAUUAAGAUCACAUGAGGAUCACCCAUGUAGAAGGCACGAGCUGAU”, for which the “apparent Kd” value under setting [3] amounted to 13.8 nM and the “apparent Kd” value under setting [4] was found to be 261 nM.

Take “UUUCUCGGCGAGAAGGGAGUACAUGAGGAUCACCCAUGUGGUCCAUGGAGCUCAGGAUAUCGCGAGGUCGAUGUCGACGGAGUA”: the “apparent Kd” value is, setting by setting: under setting [3], 127 nM; under setting [4], 231 nM.

Regarding “AAGCUAACCACAGGAUAUCCACAUGAGGAUCACCCAUGUUGCUGAAGAGCAGGAGAAGGGUGGUGGGCAGAGUGCGCUGUCGUG”, the “apparent Kd” value amounted to 53.5 nM under setting [1] and 8.75 nM under setting [2].

“CUGAGCAAUGUAGGAUAUCGACUGGAUAACAGUCGAGAAGGACAUGAGGAUCACCCAUGUCAAUGAGUGAAUAAUAAAGCUCAG”: the “apparent Kd” value is 20.4 nM under setting [3] and 118 nM under setting [4].

Consider “GUAGCUAUCGGAGGAUAUUCAUACCGGAAACGGACAUGAGGAUCACCCAUGUGGCGAAAGCCUUGGGAGAAGGCAGAUAGCUAC”, for which the “apparent Kd” value by setting is: under setting [1], 693 nM; under setting [2], 28.6 nM.

In the case of “UCUGCAUAGUCAGGAUAUGCAAAGUAAGCUAUGGAAACAUAGCUUACAACAUGAGGAUCACCCAUGUAGAAGGGACUGUGCAGA”, the “apparent Kd” value runs as follows: under setting [3], 14.1 nM; under setting [4], 13 nM.

For the sequence “AAAACAUGAGGAUCACCCAUGUAAAGAACGCUUAAUAGAUCUGAGGAUAUACUAGAAUUUACGUAGUAGAAGGCAGUGGGUACA”, the “apparent Kd” value under setting [1] was found to be 31.3 nM and the “apparent Kd” value under setting [2] came out at 25.3 nM.

For the sequence “AAAAAACAUGAGGAUCACCCAUGUCUUCGGACAUGAGGAUAUGUACAGACUUCGGUCUGUACAGAAGGCAUGUCUU”, the “apparent Kd” value amounted to 97.2 nM under setting [1] and 22.8 nM under setting [2].

For the sequence “CCUCGACAUGAGGAUCACCCAUGUCAGGAUAUUGUGUAUCGGGUUUUUUACCGAAAGGCGAGAAGGGAUGUGUG”, the “apparent Kd” value stood at 16.9 nM under setting [3] and 23.1 nM under setting [4].

Regarding “CGUGCGUAUGUGAGGAUAUGCUGGUCCUUGGAUCGGCAGAAGGCACAUGAGGAUCACCCAUGUGGUGUCGUUCU”, the “apparent Kd” value runs as follows: under setting [3], 172 nM; under setting [4], 23.1 nM.

In the case of “AAAUCAGCAGGAUAUACGAUGUUAUGCUAGAUAGCGGGACCACAUGAGGAUCACCCAUGUAGAAGGGCUAGAUA”, the “apparent Kd” value amounted to 35 nM under setting [3] and 30.8 nM under setting [4].

Take “CCUUUAUAGAUCCAUUUUAACAACAUGAGGAUCACCCAUGUGCAGGAUAUCGAUUGUUUUACUUUCGAGAAGGGCAAAUUCAGC”: the “apparent Kd” value reads like this: under setting [3], 19.3 nM; under setting [4], 48.7 nM.

For the sequence “CUGGUGUGAGGAUAUCAAAGACCUCGGGAUAGUACCGAGGAUGAGAAGGCACAUGAGGAUCACCCAUGUAACAA”, the “apparent Kd” value reads like this: under setting [3], 21.2 nM; under setting [4], 35.4 nM.

With “GCAUUGUAAGGAUAUACGUGCAAAGUUUUCGCUGUAAGUCGACAUGAGGAUCACCCAUGUAGAAGGUAUAUGGU”, the “apparent Kd” value was determined as 24 nM under setting [3] and 24.1 nM under setting [4].

As to “UACAUUUAACAGAAGGCGUUUAUAUUUAACUUACGAGGAUAUGUAUAACAUGAGGAUCACCCAUGUAACUUGGAUAGAAUAUCU”, the “apparent Kd” value came to 9.46 nM under setting [1] and 8.32 nM under setting [2].

With “AUAUCUCUAUUAGUUCCAAUACGAACAUGAGGAUCACCCAUGUAGGAUAUGCUAGAAGUUGUGUUGCAGAAGGACAUGUACCUU”, the “apparent Kd” value is, setting by setting: under setting [3], 11.7 nM; under setting [4], 25.8 nM.

These data come from the EternaBench riboswitch data.
